Results reported in ChEMBL document CHEMBL4002615, “Investigation of piperazine benzamides as human β3 adrenergic receptor agonists for the treatment of overactive bladder” (Bioorg Med Chem Lett, 2017).

Assays:
[1] = target: T1, Beta-3 adrenergic receptor (Homo sapiens, UniProt P13945); assay: Agonist activity at human beta3 adrenergic receptor
Summary of the method: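 Human β3 receptor agonist EC50 given as the mean of at least two experiments.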
Target sequence in this assay (P13945 whole entry): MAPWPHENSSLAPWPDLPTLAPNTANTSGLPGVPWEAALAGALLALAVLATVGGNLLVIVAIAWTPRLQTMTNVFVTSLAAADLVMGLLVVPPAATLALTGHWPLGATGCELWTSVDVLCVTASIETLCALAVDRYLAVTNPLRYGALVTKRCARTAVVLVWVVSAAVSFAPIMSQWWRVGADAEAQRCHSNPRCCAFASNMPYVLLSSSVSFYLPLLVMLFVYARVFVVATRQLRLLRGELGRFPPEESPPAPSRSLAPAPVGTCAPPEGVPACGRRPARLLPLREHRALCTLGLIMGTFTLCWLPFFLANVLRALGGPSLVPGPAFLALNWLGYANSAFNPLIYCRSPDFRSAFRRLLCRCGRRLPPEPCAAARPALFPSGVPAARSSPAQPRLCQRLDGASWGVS

[2] = target: T1, Beta-3 adrenergic receptor; assay: Agonist activity at human beta3 adrenergic receptor relative to R-(-)-isoproterenol
Target sequence in this assay (P13945 whole entry, looked up): as the sequence (P13945 whole entry) above

[3] = target: Beta-1 adrenergic receptor (Homo sapiens, UniProt P08588); assay: Activity at human beta1 adrenergic receptor
[4] = target: Beta-2 adrenergic receptor (Homo sapiens, UniProt P07550); assay: Activity at human beta2 adrenergic receptor
[5] = target: Voltage-gated inwardly rectifying potassium channel KCNH2 (Homo sapiens, UniProt Q12809); assay: Inhibition of human ERG
[6] = target: Sodium channel protein type 5 subunit alpha (Homo sapiens, UniProt Q14524); assay: Inhibition of human Nav1.5 by electrophysiology method
[7] = target: Sodium-dependent serotonin transporter (Homo sapiens, UniProt P31645); assay: Inhibition of SERT (unknown origin)
[8] = Induction of phospholipidosis in human HepG2 cells; type: cell-based; settings: read-out: A50
[9] = target: Sodium-dependent noradrenaline transporter (Homo sapiens, UniProt P23975); assay: Inhibition of NET (unknown origin) expressed in HEK293 cells assessed as reduction in norepinephrine reuptake; type: cell-based
Rattus norvegicus [10] = assay: Total dose normalized AUC in rat 2 mg/kg, po; type: ADME, organism-based; settings: in vivo
[11] = Plasma clearance in rhesus monkey at 0.5 mg/kg, iv or 2 mg/kg, po; type: ADME, organism-based, Macaca mulatta
[12] = Volume of distribution in rhesus monkey at 0.5 mg/kg, iv or 2 mg/kg, po; type: ADME, organism-based, Macaca mulatta; settings: in vivo
Canis familiaris [13] = assay: Total dose normalized AUC in dog at 2 mg/kg, po; type: ADME, organism-based, Canis lupus familiaris; settings: in vivo
Rhesus monkey [14] = assay: Total dose normalized AUC in rhesus monkey at 2 mg/kg, po; type: ADME, organism-based, Macaca mulatta; settings: in vivo
[15] = Oral bioavailability in rhesus monkey at 2 mg/kg; type: ADME, organism-based, Macaca mulatta; settings: in vivo
[16] = Volume of distribution in rat at 1 mg/kg, iv or 2 mg/kg, po; type: ADME, organism-based; settings: in vivo
[17] = Plasma clearance in rat at 1 mg/kg, iv or 2 mg/kg, po; type: ADME, organism-based
[18] = Half life in rat at 1 mg/kg, iv or 2 mg/kg, po; type: ADME, organism-based; settings: in vivo
[19] = Oral bioavailability in rat 2 mg/kg; type: ADME, organism-based; settings: in vivo
[20] = Plasma clearance in rat at 0.5 mg/kg, iv administered as cassette dose or 2 mg/kg, po; type: ADME, organism-based
[21] = Volume of distribution in rat at 0.5 mg/kg, iv administered as cassette dose or 2 mg/kg, po; type: ADME, organism-based; settings: in vivo
[22] = Half life in rat at 0.5 mg/kg, iv administered as cassette dose or 2 mg/kg, po; type: ADME, organism-based; settings: in vivo
Rattus norvegicus [23] = assay: Unbound clearance in rat at 1 mg/kg, iv or 2 mg/kg, po; type: ADME, organism-based; settings: in vivo
Rattus norvegicus [24] = assay: Unbound dose normalized AUC in rat 2 mg/kg, po; type: ADME, organism-based; settings: in vivo
[25] = Unbound fraction in rat at 1 mg/kg, iv or 2 mg/kg, po; type: ADME, organism-based; settings: in vivo
[26] = Plasma clearance in dog at 0.5 mg/kg, iv or 2 mg/kg, po; type: ADME, organism-based, Canis lupus familiaris
Canis familiaris [27] = assay: Unbound clearance in dog at 0.5 mg/kg, iv or 2 mg/kg, po; type: ADME, organism-based, Canis lupus familiaris; settings: in vivo
[28] = Volume of distribution in dog at 0.5 mg/kg, iv or 2 mg/kg, po; type: ADME, organism-based, Canis lupus familiaris; settings: in vivo
[29] = Half life in dog at 0.5 mg/kg, iv or 2 mg/kg, po; type: ADME, organism-based, Canis lupus familiaris; settings: in vivo
Canis familiaris [30] = assay: Unbound dose normalized AUC in dog at 2 mg/kg, po; type: ADME, organism-based, Canis lupus familiaris; settings: in vivo
[31] = Oral bioavailability in dog at 2 mg/kg; type: ADME, organism-based, Canis lupus familiaris; settings: in vivo
[32] = Unbound fraction in dog at 0.5 mg/kg, iv or 2 mg/kg, po; type: ADME, organism-based, Canis lupus familiaris; settings: in vivo
Rhesus monkey [33] = assay: Unbound clearance in rhesus monkey at 0.5 mg/kg, iv or 2 mg/kg, po; type: ADME, organism-based, Macaca mulatta; settings: in vivo
[34] = Half life in rhesus monkey at 0.5 mg/kg, iv or 2 mg/kg, po; type: ADME, organism-based, Macaca mulatta; settings: in vivo
Rhesus monkey [35] = assay: Unbound dose normalized AUC in rhesus monkey at 2 mg/kg, po; type: ADME, organism-based, Macaca mulatta; settings: in vivo
[36] = Unbound fraction in rhesus monkey at 0.5 mg/kg, iv or 2 mg/kg, po; type: ADME, organism-based, Macaca mulatta; settings: in vivo

Chain of Sodium-dependent noradrenaline transporter (P23975 whole entry): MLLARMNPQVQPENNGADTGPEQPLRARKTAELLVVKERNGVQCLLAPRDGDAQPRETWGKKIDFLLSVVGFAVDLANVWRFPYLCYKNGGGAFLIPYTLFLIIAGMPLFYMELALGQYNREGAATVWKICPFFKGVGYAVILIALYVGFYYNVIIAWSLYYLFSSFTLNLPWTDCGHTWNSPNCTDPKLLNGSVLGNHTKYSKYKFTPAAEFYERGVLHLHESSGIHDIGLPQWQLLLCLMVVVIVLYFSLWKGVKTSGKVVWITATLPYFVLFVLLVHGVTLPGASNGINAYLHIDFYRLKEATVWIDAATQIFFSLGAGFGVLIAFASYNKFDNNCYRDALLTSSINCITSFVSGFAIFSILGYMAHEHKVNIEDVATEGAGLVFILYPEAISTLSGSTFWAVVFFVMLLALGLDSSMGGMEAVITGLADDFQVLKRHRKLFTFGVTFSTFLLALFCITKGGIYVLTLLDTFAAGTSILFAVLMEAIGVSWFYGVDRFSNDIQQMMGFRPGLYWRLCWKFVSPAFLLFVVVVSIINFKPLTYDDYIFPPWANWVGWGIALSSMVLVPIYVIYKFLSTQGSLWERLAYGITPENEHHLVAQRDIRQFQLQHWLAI
Chain of Beta-2 adrenergic receptor (P07550 whole entry): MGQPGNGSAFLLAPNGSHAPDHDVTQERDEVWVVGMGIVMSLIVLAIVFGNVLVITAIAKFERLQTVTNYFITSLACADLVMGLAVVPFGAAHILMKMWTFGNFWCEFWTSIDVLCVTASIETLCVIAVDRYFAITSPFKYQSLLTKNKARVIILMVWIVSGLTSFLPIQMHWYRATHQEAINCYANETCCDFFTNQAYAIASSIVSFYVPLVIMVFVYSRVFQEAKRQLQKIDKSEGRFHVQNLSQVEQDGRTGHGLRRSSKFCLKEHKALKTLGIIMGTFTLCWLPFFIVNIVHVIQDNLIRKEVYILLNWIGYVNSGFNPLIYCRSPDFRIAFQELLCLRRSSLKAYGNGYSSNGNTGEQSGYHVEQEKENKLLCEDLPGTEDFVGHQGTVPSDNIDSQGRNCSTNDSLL
Chain of Sodium channel protein type 5 subunit alpha (Q14524 whole entry): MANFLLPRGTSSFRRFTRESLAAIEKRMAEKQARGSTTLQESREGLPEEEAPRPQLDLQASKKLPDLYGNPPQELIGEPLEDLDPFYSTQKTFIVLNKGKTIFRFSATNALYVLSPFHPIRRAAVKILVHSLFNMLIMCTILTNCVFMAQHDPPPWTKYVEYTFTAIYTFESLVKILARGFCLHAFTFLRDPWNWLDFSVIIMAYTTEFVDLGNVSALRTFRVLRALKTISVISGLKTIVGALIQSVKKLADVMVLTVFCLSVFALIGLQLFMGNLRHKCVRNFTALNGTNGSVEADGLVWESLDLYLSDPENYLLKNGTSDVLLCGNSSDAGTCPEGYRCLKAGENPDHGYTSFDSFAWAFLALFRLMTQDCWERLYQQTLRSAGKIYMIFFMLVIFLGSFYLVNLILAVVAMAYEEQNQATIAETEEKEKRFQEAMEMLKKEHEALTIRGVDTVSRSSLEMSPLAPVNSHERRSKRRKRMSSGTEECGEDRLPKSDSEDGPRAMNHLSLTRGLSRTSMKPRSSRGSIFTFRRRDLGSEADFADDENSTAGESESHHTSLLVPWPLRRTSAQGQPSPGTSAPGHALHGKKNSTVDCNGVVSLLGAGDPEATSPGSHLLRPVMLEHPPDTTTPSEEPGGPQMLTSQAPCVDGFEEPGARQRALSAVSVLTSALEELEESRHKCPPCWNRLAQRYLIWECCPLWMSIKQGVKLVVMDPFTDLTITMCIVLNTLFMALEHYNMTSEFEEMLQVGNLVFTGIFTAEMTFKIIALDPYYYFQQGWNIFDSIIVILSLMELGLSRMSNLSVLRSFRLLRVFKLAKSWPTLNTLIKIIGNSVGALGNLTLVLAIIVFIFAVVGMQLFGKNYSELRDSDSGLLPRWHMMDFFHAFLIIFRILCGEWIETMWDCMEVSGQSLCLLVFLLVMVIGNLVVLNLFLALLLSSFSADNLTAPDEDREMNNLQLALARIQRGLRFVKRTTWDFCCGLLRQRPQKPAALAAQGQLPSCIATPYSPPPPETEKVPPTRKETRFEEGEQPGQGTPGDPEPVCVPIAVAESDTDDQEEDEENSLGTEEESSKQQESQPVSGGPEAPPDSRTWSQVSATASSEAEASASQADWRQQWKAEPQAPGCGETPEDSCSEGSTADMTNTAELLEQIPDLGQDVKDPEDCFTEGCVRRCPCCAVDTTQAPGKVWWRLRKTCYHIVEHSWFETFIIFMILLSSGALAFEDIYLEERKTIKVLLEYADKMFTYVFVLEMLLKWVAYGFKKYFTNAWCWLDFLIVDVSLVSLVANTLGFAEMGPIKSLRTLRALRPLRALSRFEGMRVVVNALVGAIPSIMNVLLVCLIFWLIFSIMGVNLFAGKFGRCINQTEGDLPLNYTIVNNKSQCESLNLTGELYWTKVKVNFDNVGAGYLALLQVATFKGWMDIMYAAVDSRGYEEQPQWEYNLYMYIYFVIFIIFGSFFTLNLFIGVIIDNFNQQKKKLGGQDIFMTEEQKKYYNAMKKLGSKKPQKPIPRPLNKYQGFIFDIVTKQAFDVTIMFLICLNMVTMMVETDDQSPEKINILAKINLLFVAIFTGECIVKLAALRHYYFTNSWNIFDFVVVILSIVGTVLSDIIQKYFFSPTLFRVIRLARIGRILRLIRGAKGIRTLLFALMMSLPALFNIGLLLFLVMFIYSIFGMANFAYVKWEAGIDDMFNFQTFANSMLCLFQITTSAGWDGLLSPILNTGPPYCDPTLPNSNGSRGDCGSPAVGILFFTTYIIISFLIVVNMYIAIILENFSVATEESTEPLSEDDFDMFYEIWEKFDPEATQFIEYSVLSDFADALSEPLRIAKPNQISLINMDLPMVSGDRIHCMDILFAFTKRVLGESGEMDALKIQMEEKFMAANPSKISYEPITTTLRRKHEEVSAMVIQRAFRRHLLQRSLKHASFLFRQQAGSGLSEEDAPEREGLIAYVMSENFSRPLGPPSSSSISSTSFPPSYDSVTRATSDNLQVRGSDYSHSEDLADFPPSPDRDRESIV
Chain of Sodium-dependent serotonin transporter (P31645 whole entry): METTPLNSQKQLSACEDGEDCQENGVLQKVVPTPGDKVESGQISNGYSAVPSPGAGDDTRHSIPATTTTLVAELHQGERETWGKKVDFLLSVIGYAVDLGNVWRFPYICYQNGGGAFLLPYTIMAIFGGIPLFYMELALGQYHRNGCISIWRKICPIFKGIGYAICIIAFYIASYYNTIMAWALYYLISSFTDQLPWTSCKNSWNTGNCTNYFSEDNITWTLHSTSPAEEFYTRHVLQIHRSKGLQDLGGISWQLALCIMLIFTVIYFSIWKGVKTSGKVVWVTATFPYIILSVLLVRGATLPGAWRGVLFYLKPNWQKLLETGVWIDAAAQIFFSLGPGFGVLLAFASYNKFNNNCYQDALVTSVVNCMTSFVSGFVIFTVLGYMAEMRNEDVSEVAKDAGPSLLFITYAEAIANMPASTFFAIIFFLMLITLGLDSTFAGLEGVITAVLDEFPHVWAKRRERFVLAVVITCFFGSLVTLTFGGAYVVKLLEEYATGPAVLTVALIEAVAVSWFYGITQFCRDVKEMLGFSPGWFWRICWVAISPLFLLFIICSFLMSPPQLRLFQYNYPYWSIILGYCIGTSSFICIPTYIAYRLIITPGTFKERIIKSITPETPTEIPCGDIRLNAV
Chain of Beta-1 adrenergic receptor (P08588 whole entry): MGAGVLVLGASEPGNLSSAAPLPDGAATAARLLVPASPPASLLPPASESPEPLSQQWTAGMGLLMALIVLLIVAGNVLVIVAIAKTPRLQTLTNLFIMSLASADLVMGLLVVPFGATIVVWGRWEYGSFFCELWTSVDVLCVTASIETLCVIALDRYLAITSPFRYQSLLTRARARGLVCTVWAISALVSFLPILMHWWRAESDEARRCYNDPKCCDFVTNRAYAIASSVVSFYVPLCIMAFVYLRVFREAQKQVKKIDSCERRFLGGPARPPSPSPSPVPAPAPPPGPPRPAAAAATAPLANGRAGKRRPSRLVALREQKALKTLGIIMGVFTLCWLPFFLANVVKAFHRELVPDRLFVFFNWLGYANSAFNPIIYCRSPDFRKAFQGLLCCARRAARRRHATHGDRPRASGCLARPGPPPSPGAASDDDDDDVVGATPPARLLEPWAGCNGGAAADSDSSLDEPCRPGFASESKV

O=C(c1ccc(C[C@@H]2CC[C@H]([C@H](O)c3ccccc3)N2)cc1)N1CCN(Cc2nnn(CC3CC3)n2)CC1
EC50 [1]: 0.0052 µM | Emax [2]: 99% | IC50 [3]: > 20 µM | IC50 [4]: > 20 µM | IC50 [5]: 39.4 µM | IC50 [6]: > 30 µM | IC50 [7]: > 10 µM | AC50 [8]: 70 µM | EC50 [9]: 1.39 µM

CCc1nnc([C@H]2[C@@H]3CN(C(=O)c4ccc(C[C@@H]5CC[C@H]([C@H](O)c6ccccc6)N5)cc4)C[C@@H]32)o1
AUC/dose (Rattus norvegicus [10]): 0.21 µM·h/mg/kg | clearance [11]: 30 mL/min/kg | Vd [12]: 5.2 L/kg | AUC/dose (Canis familiaris [13]): 0.46 µM·h/mg/kg | AUC/dose (Rhesus monkey [14]): 0.06 µM·h/mg/kg | bioavailability [15]: 5%

O=C(c1ccc(C[C@@H]2CC[C@H]([C@H](O)c3ccccc3)N2)cc1)N1CCN(Cc2ncn(CC(F)(F)F)n2)CC1
EC50 [1]: 0.0016 µM | Emax [2]: 113% | IC50 [3]: > 20 µM | IC50 [4]: > 20 µM | IC50 [5]: > 60 µM | IC50 [6]: > 30 µM | IC50 [7]: > 10 µM | EC50 [9]: 0.065 µM | Vd [16]: 38 L/kg | clearance [17]: 105 mL/min/kg | half-life [18]: 5.4 h | AUC/dose (Rattus norvegicus [10]): 0.3 µM·h/mg/kg | bioavailability [19]: < 1%

CCn1nnc(CN2CCN(C(=O)c3ccc(C[C@@H]4CC[C@H]([C@H](O)c5ccccc5)N4)cc3)CC2)n1
EC50 [1]: 0.0051 µM | Emax [2]: 91% | IC50 [3]: > 20 µM | IC50 [4]: > 20 µM | IC50 [5]: > 60 µM | IC50 [6]: > 30 µM | IC50 [7]: > 10 µM | EC50 [9]: 1.52 µM

Cc1noc(-c2cccc(CN3CCN(C(=O)c4ccc(C[C@@H]5CC[C@H]([C@H](O)c6ccccc6)N5)cc4)CC3)n2)n1
EC50 [1]: 0.00032 µM | Emax [2]: 99% | IC50 [3]: > 20 µM | IC50 [4]: > 20 µM | IC50 [5]: > 60 µM | IC50 [6]: > 30 µM | IC50 [7]: 8.79 µM | EC50 [9]: 0.251 µM | clearance [20]: 181 mL/min/kg | Vd [21]: 19 L/kg | half-life [22]: 1.8 h

Cc1nnc(-c2cccc(CN3CCN(C(=O)c4ccc(C[C@@H]5CC[C@H]([C@H](O)c6ccccc6)N5)cc4)CC3)n2)o1
EC50 [1]: 0.0025 µM | Emax [2]: 109% | IC50 [3]: > 20 µM | IC50 [4]: > 20 µM | IC50 [6]: > 30 µM | IC50 [7]: > 10 µM | AC50 [8]: 68 µM | EC50 [9]: 0.254 µM

O=C(c1ccc(C[C@@H]2CC[C@H]([C@H](O)c3ccccc3)N2)cc1)N1CCN(Cc2nnn(CC(F)F)n2)CC1
EC50 [1]: 0.0015 µM | Emax [2]: 101% | IC50 [3]: > 20 µM | IC50 [4]: > 20 µM | IC50 [6]: > 30 µM | IC50 [7]: > 10 µM | AC50 [8]: > 100 µM | EC50 [9]: 0.827 µM | Vd [16]: 21 L/kg | clearance [17]: 102 mL/min/kg | CL free (Rattus norvegicus [23]): 182 mL/min/kg | half-life [18]: 2.6 h | AUC/dose (Rattus norvegicus [10]): 0.05 µM·h/mg/kg | fAUC/dose (Rattus norvegicus [24]): 0.03 µM·h/mg/kg | bioavailability [19]: 16% | fraction unbound [25]: 0.56 | clearance [26]: 22 mL/min/kg | CL free (Canis familiaris [27]): 34 mL/min/kg | Vd [28]: 13 L/kg | half-life [29]: 8.5 h | AUC/dose (Canis familiaris [13]): 0.29 µM·h/mg/kg | fAUC/dose (Canis familiaris [30]): 0.19 µM·h/mg/kg | bioavailability [31]: 20% | fraction unbound [32]: 0.65

O=C(c1ccc(C[C@@H]2CC[C@H]([C@H](O)c3ccccc3)N2)cc1)N1CCN(Cc2ccccn2)CC1
Emax [2]: 87 to 88% | IC50 [3]: > 20 µM | IC50 [4]: > 20 µM | IC50 [6]: > 30 µM | IC50 [7]: > 10 µM | AC50 [8]: 54 µM | EC50 [9]: 0.339 µM | Vd [16]: 19 L/kg | clearance [17]: 71 mL/min/kg | CL free (Rattus norvegicus [23]): 148 mL/min/kg | half-life [18]: 2.6 h | AUC/dose (Rattus norvegicus [10]): 0.35 µM·h/mg/kg | fAUC/dose (Rattus norvegicus [24]): 0.17 µM·h/mg/kg | bioavailability [19]: 71% | fraction unbound [25]: 0.48 | clearance [26]: 7.9 mL/min/kg | clearance [11]: 18 mL/min/kg | CL free (Canis familiaris [27]): 17 mL/min/kg | CL free (Rhesus monkey [33]): 43 mL/min/kg | Vd [28]: 6.4 L/kg | Vd [12]: 11 L/kg | half-life [29]: 12 h | half-life [34]: 5.8 h | AUC/dose (Canis familiaris [13]): 1.3 µM·h/mg/kg | AUC/dose (Rhesus monkey [14]): 0.34 µM·h/mg/kg | fAUC/dose (Canis familiaris [30]): 0.62 µM·h/mg/kg | fAUC/dose (Rhesus monkey [35]): 0.14 µM·h/mg/kg | bioavailability [31]: 27% | bioavailability [15]: 16% | fraction unbound [32]: 0.48 | fraction unbound [36]: 0.42

O=C(c1ccc(C[C@@H]2CC[C@H]([C@H](O)c3ccccc3)N2)cc1)N1CCN(Cc2ncn(CC(F)F)n2)CC1
EC50 [1]: 0.0029 µM | Emax [2]: 108% | IC50 [3]: > 20 µM | IC50 [4]: > 20 µM | IC50 [6]: > 30 µM | IC50 [7]: > 10 µM | EC50 [9]: 0.026 µM | Vd [16]: 57 L/kg | clearance [17]: 111 mL/min/kg | half-life [18]: 7.3 h | AUC/dose (Rattus norvegicus [10]): 0.29 µM·h/mg/kg | bioavailability [19]: < 1%
